Assay results gathered from unrelated publications.
Medium: plasma

SMILES	system	conditions	measurement	result
Cl.[2H]C([2H])([2H])CC(=O)c1cnc(NC(=O)C2CC2)cc1Nc1cccc(-c2ncn(C([2H])([2H])[2H])n2)c1OC	human	oral, 20 mg, multiple doses, once daily, steady state	AUC	1100 ng·h/mL
Cn1cc(Nc2nc(N)nc(-c3cccc(-n4ccc5cc(C6CC6)cc(F)c5c4=O)c3CO)n2)cn1	human	oral, 900 mg, single dose, fasted, suspension	AUC(0-t)	64100 ng·h/mL
CC(=O)N[C@H]1CC[C@H](NC(=O)CN2CCN(c3nncc(-c4ccc(C)cc4)n3)CC2)CC1	female human	oral, 100 mg, single dose, fasted, healthy volunteers	AUC(0-inf)	6500 ng·h/mL
CNC(=O)n1ccc2cc(Oc3ccnc(NC(=O)c4ccc(C5CCN(CCO)CC5)cc4)c3)c(OCCOC)cc21	human	oral, 35 mg, single dose, healthy volunteers	AUC(0-inf)	93.4 ng·h/mL
COc1ccc([C@@H](O)c2cc(-c3ncnc4cc(N5CCOCC5)ccc34)c(F)cc2Cl)nn1	human	oral, 200 mg, single dose, patients	AUC(0-t)	6790 ng·h/mL
NS(=O)(=O)OC[C@@H]1C[C@@H](n2ccc3c(N[C@H]4CCc5ccccc54)ncnc32)C[C@@H]1O	human	intravenous, 15 mg/m², patients	AUC(0-t)	780 ng·h/mL
CC[C@H](C)CCCCC(=O)N[C@@H](CCN)C(=O)N[C@H](C(=O)N[C@@H](CCN)C(=O)N[C@H]1CCNC(=O)[C@H]([C@@H](C)O)NC(=O)[C@H](CCN)NC(=O)[C@H](CCN)NC(=O)[C@H](CC(C)C)NC(=O)[C@@H](Cc2ccccc2)NC(=O)[C@H](CCN)NC1=O)[C@@H](C)O	human	intravenous, 0.75 mg/kg, single dose, infusion	AUC(0-inf)	20500 ng·h/mL
C[C@H](O)C(=O)C1=Nc2c(nc(N)[nH]c2=O)NC1	human	oral, 20 mg/kg, single dose, healthy volunteers	AUC(0-t)	5.29 ng·h/mL
CC(C)n1c(Nc2cccnc2)nc2cnc(Nc3ccc(N4CCN(C)CC4)cc3)nc21	male human	oral, 150 mg	AUC(0-inf)	1390 ng·h/mL
Cc1ccc(C(=O)Nc2ccc(CN3CCN(C)CC3)c(C(F)(F)F)c2)cc1C#Cc1cnc2[nH]ncc2c1	human	oral, 20 mg, single dose, healthy volunteers	AUC(0-t)	105 ng·h/mL
CN1CC[C@@H](c2c(O)cc(O)c3c(=O)cc(-c4ccc(C(F)(F)F)cc4Cl)oc23)[C@@H]1CO	human	oral, 50 mg, patients	AUC(0-t)	1430 ng·h/mL
NC(=S)NN=Cc1ncccc1N	human	oral, 150 mg	AUC(0-t)	990 ng·h/mL
